{
  "source": "PubChem BioAssay AID624085",
  "about": "(The Scripps Research Institute Molecular Screening Center, 2012)",
  "biological_target": "metallo-beta-lactamase IMP-1 (Pseudomonas aeruginosa)",
  "assay": "potency against purified IMP-1 enzyme – biochemical, absorbance, IC50, selectivity assay, late-stage follow-up (AID 624085)",
  "settings": "purified IMP-1, nitrocefin hydrolysis, epi-absorbance",
  "how_it_was_run": "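Medium: HEPES buffer, pH 7.1, with zinc and Brij detergent; System: purified IMP-1 enzyme; Technique: fluorescence quench readout, 480/530 nm, EDTA-stopped; Timing: 15 min pre-incubation, 25 min reaction at 25 °C; Compound dosing: dilution series per compound, highest nominal amount 60 µM; Control set: enzyme-free wells as reference control; Replication: triplicate wells per concentration.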",
  "note": "Active and inactive are the calls of the source.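 How the source made its calls: active means IMP-1 enzyme inhibition with IC50 of 10 µM or lower; inactive means IC50 above 10 µM.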",
  "data": [
    {"smiles": "CN1CCN(NC(=O)CN2C(=O)/C(=C/c3c(Cl)ccc(Cl)c3Cl)SC2=S)CC1", "values": [
      {"measurement": "IC50", "result": 3.02, "unit": "µM"}
    ]},
    {"smiles": "CN1CCN(NC(=O)CN2C(=O)/C(=C/c3c(Cl)cccc3Cl)SC2=S)CC1", "values": [
      {"measurement": "IC50", "result": "inactive"}
    ]}
  ]
}
